Experimental data: BindingDB's records for doi:10.1021/jm2013198 (Bar-Ilan University, 2012)

Key:
[1] = molecular target: T1, P2Y purinoceptor 6 (Rattus norvegicus, UniProt Q63371); assay: (§1) Agonist activity at rat P2Y purinoceptor 6 expressed in human 1321N1 cells assessed as increase in intracellular calcium concentration by spectrofluorimetry
How it was run: (§2)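 1321N1 astrocytoma cells lacking endogenous P2Y receptors, stably transfected with turkey P2Y1, human P2Y2, human P2Y4 or rat P2Y6, grown in DMEM with 5% FBS, penicillin/streptomycin and 500 µg/mL G-418. Fura-2-loaded cell suspensions were exposed at 37 °C in 10 mM Hepes-buffered saline, pH 7.4, with 1 mM CaCl2 and 1 mM MgCl2. Peak [Ca2+]i rise by dual-excitation spectrofluorometry across concentrations; EC50 from curve fits; three experiments on separate days per subtype.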

[2] = molecular target: T1, P2Y purinoceptor 6; assay: as §1; how it was run: as §2; remark: listed apart in the source
[3] = molecular target: T2, P2Y purinoceptor 4 (Homo sapiens, UniProt P51582); assay: (§3) Agonist activity at human P2Y purinoceptor 4 expressed in human 1321N1 cells assessed as increase in intracellular calcium concentration by spectrofluorimetry
How it was run: (§4)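 1321N1 astrocytoma cells (no endogenous P2Y receptors) stably expressing hP2Y4, grown in DMEM with 5% FBS, penicillin/streptomycin and 500 μg/mL G-418. Fura-2-loaded cell suspensions; compounds applied at various concentrations, 37 °C, 10 mM Hepes-buffered saline pH 7.4 with 1 mM CaCl2/MgCl2. Peak [Ca2+]i rise by dual-excitation fluorometry gives EC50; UTP reference agonist; three experiments on separate days.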

[4] = molecular target: T2, P2Y purinoceptor 4; assay: as §3; how it was run: as §4; remark: listed apart in the source
[5] = molecular target: T3, P2Y purinoceptor 1 (Meleagris gallopavo, UniProt P49652); assay: (§5) Agonist activity at turkey P2Y purinoceptor 1 expressed in human 1321N1 cells assessed as increase in intracellular calcium concentration by spectrofluorimetry
[6] = molecular target: T3, P2Y purinoceptor 1; assay: as §5; how it was run: as §2; remark: listed apart in the source
[7] = molecular target: T4, P2Y purinoceptor 2 (Homo sapiens, UniProt P41231); assay: (§6) Agonist activity at human P2Y purinoceptor 2 expressed in human 1321N1 cells assessed as increase in intracellular calcium concentration by spectrofluorimetry; how it was run: as §2
[8] = molecular target: T4, P2Y purinoceptor 2; assay: as §6; remark: listed apart in the source

T3 sequence (P49652 whole entry): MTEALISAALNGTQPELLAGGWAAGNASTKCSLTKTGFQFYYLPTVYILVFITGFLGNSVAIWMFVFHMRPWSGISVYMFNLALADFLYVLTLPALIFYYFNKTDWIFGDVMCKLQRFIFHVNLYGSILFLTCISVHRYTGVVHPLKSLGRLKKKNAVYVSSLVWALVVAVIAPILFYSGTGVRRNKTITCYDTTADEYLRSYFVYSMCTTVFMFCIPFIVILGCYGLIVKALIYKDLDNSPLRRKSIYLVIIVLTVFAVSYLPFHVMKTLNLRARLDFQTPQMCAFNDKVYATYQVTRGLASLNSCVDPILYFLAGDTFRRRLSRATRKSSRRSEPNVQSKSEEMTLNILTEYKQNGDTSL
T1 sequence (Q63371 whole entry): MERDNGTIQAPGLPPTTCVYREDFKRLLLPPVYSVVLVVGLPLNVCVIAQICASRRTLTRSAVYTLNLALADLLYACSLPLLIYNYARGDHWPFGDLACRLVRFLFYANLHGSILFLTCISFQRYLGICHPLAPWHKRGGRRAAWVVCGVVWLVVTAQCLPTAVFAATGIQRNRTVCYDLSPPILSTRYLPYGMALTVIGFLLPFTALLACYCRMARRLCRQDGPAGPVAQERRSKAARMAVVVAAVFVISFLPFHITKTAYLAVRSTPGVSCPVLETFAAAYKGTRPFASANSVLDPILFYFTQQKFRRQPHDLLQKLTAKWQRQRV
T4 sequence (P41231 whole entry): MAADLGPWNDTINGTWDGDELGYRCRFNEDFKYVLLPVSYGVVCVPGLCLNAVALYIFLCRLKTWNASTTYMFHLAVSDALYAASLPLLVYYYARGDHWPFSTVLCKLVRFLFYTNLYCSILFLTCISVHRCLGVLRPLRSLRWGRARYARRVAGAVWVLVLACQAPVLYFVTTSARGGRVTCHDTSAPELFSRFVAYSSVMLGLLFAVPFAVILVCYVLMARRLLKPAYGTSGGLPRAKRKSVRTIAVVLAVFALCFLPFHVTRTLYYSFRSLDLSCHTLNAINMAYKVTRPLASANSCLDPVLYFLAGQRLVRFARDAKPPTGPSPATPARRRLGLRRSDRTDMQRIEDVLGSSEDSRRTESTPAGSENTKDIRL
T2 sequence (P51582 whole entry): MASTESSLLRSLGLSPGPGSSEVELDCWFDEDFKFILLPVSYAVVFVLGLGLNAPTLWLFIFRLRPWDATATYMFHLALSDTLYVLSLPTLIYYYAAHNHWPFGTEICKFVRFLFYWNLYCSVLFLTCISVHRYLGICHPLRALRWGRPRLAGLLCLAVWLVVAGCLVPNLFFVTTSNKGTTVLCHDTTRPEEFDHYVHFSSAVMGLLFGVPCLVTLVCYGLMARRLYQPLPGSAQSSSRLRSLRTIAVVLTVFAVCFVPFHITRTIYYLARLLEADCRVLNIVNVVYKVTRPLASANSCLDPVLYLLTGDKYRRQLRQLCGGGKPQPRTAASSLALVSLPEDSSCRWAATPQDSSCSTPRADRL

SMILES	EC50 [1] [µM]	EC50 [2] [µM]	EC50 [3] [µM]	EC50 [4] [µM]	EC50 [5] [µM]	EC50 [6] [µM]	EC50 [7] [µM]	EC50 [8] [µM]
BP(=O)(OC[C@H]1O[C@@H](n2ccc(=O)[nH]c2=O)[C@H](O)[C@@H]1O)OP(=O)(O)OP(=O)(O)OC[C@H]1O[C@@H](n2ccc(=O)[nH]c2=O)[C@H](O)[C@@H]1O (some centres undefined)	0.72	0.72	–	–	–	–	–	–
BP(=O)(OC[C@H]1O[C@@H](n2ccc(=O)[nH]c2=O)[C@H](O)[C@@H]1O)OP(=O)(O)OP(=O)(O)OP(=O)(O)OC[C@H]1O[C@@H](n2ccc(=O)[nH]c2=O)[C@H](O)[C@@H]1O (some centres undefined)	36.1	36.1	9.4	9.4	–	–	–	–
BP(=O)(OP(=O)(O)OC[C@H]1O[C@@H](n2cnc3c(N)ncnc32)[C@H](O)[C@@H]1O)OP(=O)(O)OP(=O)(O)OC[C@H]1O[C@@H](n2cnc3c(N)ncnc32)[C@H](O)[C@@H]1O (some centres undefined)	–	–	–	–	3	3	–	–
BP(=O)(OP(=O)(O)OC[C@H]1O[C@@H](n2cnc3c(N)ncnc32)[C@H](O)[C@@H]1O)OP(=O)(O)OP(=O)(O)OC[C@H]1O[C@@H](n2ccc(=O)[nH]c2=O)[C@H](O)[C@@H]1O (some centres undefined)	1.29	1.29	–	–	6.9	–	64.2	–
BP(=O)(OP(=O)(O)OC[C@H]1O[C@@H](n2ccc(=O)[nH]c2=O)[C@H](O)[C@@H]1O)OP(=O)(O)OP(=O)(O)OC[C@H]1O[C@@H](n2cnc3c(N)ncnc32)[C@H](O)[C@@H]1O (some centres undefined)	20.9	20.9	–	–	0.5	0.5	–	–
BP(=O)(OC[C@H]1O[C@@H](n2cnc3c(N)ncnc32)[C@H](O)[C@@H]1O)OP(=O)(O)OP(=O)(O)OC[C@H]1O[C@@H](n2cnc3c(N)ncnc32)[C@H](O)[C@@H]1O (some centres undefined)	–	–	–	–	0.8	0.8	–	–
BP(=O)(OC[C@H]1O[C@@H](n2cnc3c(N)ncnc32)[C@H](O)[C@@H]1O)OP(=O)(O)OP(=O)(O)OP(=O)(O)OC[C@H]1O[C@@H](n2cnc3c(N)ncnc32)[C@H](O)[C@@H]1O (some centres undefined)	–	–	–	–	1.48	1.48	25.9	25.9
BP(=O)(OP(=O)(O)OC[C@H]1O[C@@H](n2ccc(=O)[nH]c2=O)[C@H](O)[C@@H]1O)OP(=O)(O)OP(=O)(O)OC[C@H]1O[C@@H](n2ccc(=O)[nH]c2=O)[C@H](O)[C@@H]1O (some centres undefined)	1.93	1.93	–	–	–	–	–	–
